{"source": "paper PMC8486219", "about": "(Cancer Science, 2021)", "key": {"PD‐L1‐positive TNBC": {"system": "PD‐L1‐positive TNBC", "conditions": "phase 1b trial of 32 patients with PD-L1-positive TNBC; cited from earlier work"}, "MDA‐MB‐231 cells": {"system": "MDA‐MB‐231 cells", "assay": "Real-time cell migration assay", "type": "cell-based, human", "conditions": "2 h pretreatment, 1 µM TH1902 or 2 µM docetaxel, monitored 12 h", "outline": "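MDA-MB-231 cells were transfected 24 h with scrambled or SORT1 siRNA, then pretreated 2 h with or without compound. Cells (25 000/well) were seeded serum-free into xCELLigence CIM plates (8 µm pores, underside gelatin-coated 0.15%, 1 h, 37°C), with serum-free medium below. After 30 min adhesion, impedance (Cell Index) was read hourly for 12 h. Duplicate wells, two experiments; one-way ANOVA with Dunnett at 10 h.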"}, "[1]": {"assay": "Preliminary pharmacokinetics after i.v. bolus", "type": "in vivo, mouse", "conditions": "CD-1 mice, single i.v. bolus TH1902 50 mg/kg"}, "MDA‐MB‐231‐Luc xenograft": {"system": "MDA‐MB‐231‐Luc xenograft", "assay": "MDA-MB-231-Luc xenograft, intraperitoneal treatment", "type": "in vivo, mouse", "conditions": "i.p. docetaxel 15 mg/kg/wk (MTD), five cycles, CD-1 nude mice, bioluminescence", "outline": "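MDA-MB-231-Luc cells (5 × 10^6 in HBSS) were injected s.c. into the right flank of female CD-1 nude mice under isoflurane. At ~100 mm3, mice received weekly i.p. vehicle, docetaxel 15 mg/kg, or test compound 50 mg/kg for five cycles. Tumor bioluminescence was monitored and expressed relative to each mouse's day-0 post-treatment value, as mean ± SEM (six mice/group).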"}, "MDA‐MB‐231 xenograft": {"system": "MDA‐MB‐231 xenograft", "assay": "MDA-MB-231 xenograft, intravenous treatment", "type": "in vivo, mouse"}}, "data": [{"molecule": "Pembrolizumab: monoclonal anti‐PD‐1 antibody", "values": [{"measurement": "response rate", "setting": "PD‐L1‐positive TNBC", "result": 18.5, "unit": "%"}]}, {"molecule": "CC(=O)O[C@@]12CO[C@@H]1C[C@H](O)[C@@]1(C)C(=O)[C@H](O)C3=C(C)[C@@H](OC(=O)[C@H](O)[C@@H](NC(=O)OC(C)(C)C)c4ccccc4)C[C@@](O)([C@@H](OC(=O)c4ccccc4)[C@H]21)C3(C)C", "note": "[docetaxel]", "values": [{"measurement": "Effect on cell migration (in words)", "setting": "MDA‐MB‐231 cells", "result": "inhibit cell migration"}, {"measurement": "free docetaxel exposure, fold lower than TH1902-associated docetaxel in plasma", "setting": "[1]", "result": "approximately 37 fold"}, {"measurement": "AUC of free (released) docetaxel after TH1902 dosing", "setting": "[1]; plasma, UPLC/MS", "result": 15.5, "unit": "µM·h"}, {"measurement": "Cmax of free (released) docetaxel after TH1902 dosing", "setting": "[1]; plasma, UPLC/MS", "result": 7, "unit": "µM"}, {"measurement": "Start of tumor relapse", "setting": "MDA‐MB‐231‐Luc xenograft", "result": 46, "unit": "days"}, {"measurement": "Tumor growth at a quarter of the MTD (in words)", "setting": "MDA‐MB‐231 xenograft; i.v. docetaxel 3.75 mg/kg or TH1902 8.75 mg/kg, n = 6 mice/group", "result": "unaffected"}, {"measurement": "Restart of tumor growth", "setting": "MDA‐MB‐231 xenograft; i.v. docetaxel 15 mg/kg/wk (MTD), three injections, n = 5 mice/group", "result": 50, "unit": "days"}]}]}
